Assay results reported in ChEMBL document CHEMBL2093137, “WHO-TDR NTD Screening”.
Converted amounts (≈) assume the structure as drawn.

How the values were obtained:
[1] = WHO-TDR: Cytotoxicity; format: toxicity, cell-based; conditions: human, MRC5 cells
Plasmodium falciparum K1 = assay: WHO-TDR: Malaria; format: functional, organism-based, Homo sapiens; conditions: Erythrocyte
In short: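 Whole-organism screen of a 10,000-compound diverse library from Life Chemicals, filtered for drug-likeness and reactive groups, against intra-erythrocytic Plasmodium falciparum K1 strain in human red blood cells. The assay followed previously published standard procedures, with a reference drug as positive control. Antiplasmodial potency is reported as IC50.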

Trypanosoma cruzi = assay: WHO-TDR: Chagas disease; format: functional, organism-based, Homo sapiens; conditions: MRC5
In short: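 Whole-organism screen of a 10,000-compound diverse library from Life Chemicals, filtered for drug-likeness and reactive groups, against intracellular amastigotes of Trypanosoma cruzi Tulahuen CL2 beta-galactosidase strain grown in MRC-5SV2 human lung fibroblast host cells. The assay followed previously published standard procedures, with a reference drug as positive control. Antiparasitic potency is reported as IC50.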

[2] = test system: Trypanosoma brucei brucei; assay: WHO-TDR: Human African Trypanosomiasis (HAT); format: functional, organism-based; conditions: Squib-427
In short: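 Whole-organism screen of a 10,000-compound diverse library from Life Chemicals, filtered for drug-likeness and reactive groups, against bloodstream forms of Trypanosoma brucei Squib 427 strain. The assay followed previously published standard procedures, with reference drugs as positive controls. Antiparasitic potency is reported as IC50.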

Leishmania infantum = assay: WHO-TDR: Leishmaniasis; format: functional, organism-based, Mus musculus; conditions: Macrophage
In short: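 Whole-organism screen of a 10,000-compound diverse library from Life Chemicals, filtered for drug-likeness and reactive groups, against intracellular amastigotes of Leishmania infantum MHOM/MA(BE)/67 in murine peritoneal macrophage host cells. The assay followed previously published standard procedures, with a reference drug as positive control. Antiparasitic potency is reported as IC50.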

Schistosoma mansoni = assay: WHO-TDR: Schistosomiasis; format: functional; design: concentration or dose not given beside the values
In short: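 Percent inhibition and IC50 describe activity against whole Schistosoma mansoni worms of the Puerto Rican strain, tested as larvae and/or adults. The compounds screened were a diverse set of 10,000 from Life Chemicals, filtered for drug-likeness and reactive groups. Testing followed previously published standard procedures, with a reference drug as positive control.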

Onchocerca ochengi [3] = assay: (§1) WHO-TDR: Onchocerciasis; format: functional; design: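 at 12.5 µM on microfilariae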
In short: (§2)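 Percent inhibition and IC50 describe activity against microfilariae of Onchocerca ochengi or Onchocerca lienalis, used as animal-pathogen substitutes for the human parasite. The compounds tested made up a 10,000-member diverse library from Life Chemicals.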

Onchocerca ochengi [4] = assay: as §1; format: functional; design: concentration or dose not given beside the values; in short: as §2; remark: listed apart in the source

Row | Structure (SMILES) | IC50 [1] [µg/mL] | IC50 (Plasmodium falciparum K1) [µg/mL] | IC50 (Trypanosoma cruzi) [µg/mL] | IC50 [2] [µg/mL] | IC50 (Leishmania infantum) [µg/mL] | % Inhibition (Schistosoma mansoni) [%] | % Inhibition (Onchocerca ochengi [3]) [%] | % Inhibition (Onchocerca ochengi [4]) [%]
1 | O=C(NCCc1c[nH]c2ccccc12)c1n[nH]c2ccccc12 | > 9.13 | > 9.13 | 8.2 (≈ 27 µM) | > 9.13 | > 9.13 | 0 | 100 | 0
2 | Cc1cc(NC(=O)C2(c3ccc(Cl)cc3)CCCC2)n(-c2nc3c(c(=O)[nH]2)CCC3)n1 | 0.338 (≈ 0.772 µM) | 0.644 (≈ 1.47 µM) | 0.37 (≈ 0.844 µM) | 0.42 (≈ 0.959 µM) | > 13.1 | 56.7 | 0 | 0
3 | O=C(COc1ccc(Cl)cc1Cl)Nc1onc2c1CCC2 | > 9.81 | > 9.81 | > 9.81 | 0.334 (≈ 1.02 µM) | > 9.81 | 0 | 0 | 0
4 | O=C(CS(=O)(=O)c1ccc(F)cc1)Nc1onc2c1CCC2 | > 9.73 | 2.83 (≈ 8.72 µM) | 1.71 (≈ 5.28 µM) | 3.19 (≈ 9.83 µM) | > 9.73 | 0 | 100 | 0
5 | O=C(NCc1cccs1)c1cn(Cc2ccccc2)nc1OCc1ccccc1 | 2.72 (≈ 6.74 µM) | 6.04 (≈ 15 µM) | 2.09 (≈ 5.18 µM) | 4.85 (≈ 12 µM) | > 12.1 | 0 | 100 | 0
6 | CCCc1cc(=O)[nH]c(-n2nc(C)cc2NC(=O)COc2ccc(Cl)cc2Cl)n1 | 0.362 (≈ 0.83 µM) | 5.1 (≈ 11.7 µM) | 0.395 (≈ 0.904 µM) | 0.47 (≈ 1.08 µM) | > 13.1 | 0 | 75 | 0
7 | O=C(COc1ccc(F)cc1)NCC(c1ccsc1)N1CCc2ccccc2C1 (centres undefined) | > 12.3 | > 12.3 | 3.73 (≈ 9.09 µM) | 4.19 (≈ 10.2 µM) | > 12.3 | 0 | 100 | 0
8 | CC(C)S(=O)(=O)Nc1ccc2c(c1)NC(=O)C(C)(C)CO2 | > 9.37 | 3.66 (≈ 11.7 µM) | 3.93 (≈ 12.6 µM) | 6.82 (≈ 21.8 µM) | > 9.37 | 0 | 100 | 0
9 | NC(=O)c1csc(NC(=O)C2(c3ccc(Cl)cc3)CCCC2)n1 | > 10.5 | > 10.5 | > 10.5 | 3.72 (≈ 10.6 µM) | > 10.5 | 0 | 100 | 0
10 | CCCc1cc(=O)[nH]c(-n2nc(C)cc2NC(=O)c2ccc(Br)o2)n1 | 0.441 (≈ 1.08 µM) | 0.703 (≈ 1.73 µM) | < 0.122 | 0.39 (≈ 0.96 µM) | 3.94 (≈ 9.71 µM) | 75 | 50 | 0
11 | CCCN1C(=O)C(C)(C)COc2cc(NS(=O)(=O)Cc3ccc(C)cc3)ccc21 | > 12.5 | > 12.5 | > 12.5 | 4.62 (≈ 11.1 µM) | > 12.5 | 0 | 100 | 60
12 | O=C1CC(CNS(=O)(=O)c2ccccc2C(F)(F)F)CN1c1ccc(Cl)cc1 (centres undefined) | > 13 | > 13 | 4.11 (≈ 9.49 µM) | 4.25 (≈ 9.83 µM) | > 13 | 0 | 100 | 0
13 | Cc1ccc2c(c1)NC(=O)c1cc(NC(=O)C3CCCC3)ccc1O2 | > 10.1 | 0.441 (≈ 1.31 µM) | > 10.1 | > 10.1 | > 10.1 | 0 | 0 | 0
14 | O=C(CSc1ncc(-c2ccccc2)[nH]1)N1CCCc2ccccc21 | > 10.5 | > 10.5 | > 10.5 | > 10.5 | > 10.5 | 0 | 100 | 0
15 | Cc1cc(C(=O)N(CCCN(C)C)c2nc3c(C)ccc(Cl)c3s2)no1 | 5.07 (≈ 12.9 µM) | 3.3 (≈ 8.41 µM) | 4.14 (≈ 10.5 µM) | 0.378 (≈ 0.962 µM) | 4.17 (≈ 10.6 µM) | 0 | 100 | 0
16 | CCOc1ccc(N2CC(CNS(=O)(=O)c3cccc(C(F)(F)F)c3)CC2=O)cc1 (centres undefined) | > 13.3 | > 13.3 | > 13.3 | > 13.3 | > 13.3 | 0 | 100 | 0
17 | CC(CNC(=O)Nc1ccc(Oc2ccccc2)cc1)N1CCCCC1 (centres undefined) | > 10.6 | 0.754 (≈ 2.13 µM) | 3.98 (≈ 11.3 µM) | 0.319 (≈ 0.902 µM) | 3.43 (≈ 9.71 µM) | 0 | 100 | 75
18 | CCSc1nnc(-c2ccccc2)c2sc(C)nc12 | 4.9 (≈ 17 µM) | 1.39 (≈ 4.82 µM) | 0.259 (≈ 0.901 µM) | 0.146 (≈ 0.508 µM) | 2.79 (≈ 9.71 µM) | 0 | 100 | 0
19 | NC(=O)c1cc(-c2ccccc2)sc1NC(=O)c1cc2ccccc2o1 | > 10.9 | > 10.9 | > 10.9 | > 10.9 | > 10.9 | 0 | 100 | 0
20 | O=C(CC1CCCC1)Nc1nc(CSCc2ccc(F)cc2)cs1 | > 10.9 | 3.04 (≈ 8.35 µM) | 2.43 (≈ 6.67 µM) | 3.5 (≈ 9.6 µM) | > 10.9 | 0 | 100 | 0
21 | Cc1ccc(Cl)c2sc(N3CCN(C)CC3)nc12 | > 9.55 | 3.31 (≈ 11.7 µM) | 2.38 (≈ 8.46 µM) | 3.05 (≈ 10.8 µM) | > 9.55 | 0 | 100 | 0
22 | Cc1ccc(Cl)cc1S(=O)(=O)Nc1ccc2c(c1)NC(=O)C(C)(C)CO2 | > 11.8 | > 11.8 | 3.95 (≈ 10 µM) | 3.89 (≈ 9.85 µM) | > 11.8 | 0 | 100 | 0
23 | Cc1nc2c(SCC#N)nnc(-c3ccccc3)c2s1 | > 8.95 | 6.75 (≈ 22.6 µM) | 0.444 (≈ 1.49 µM) | 6.52 (≈ 21.8 µM) | > 8.95 | 0 | 25 | 0
